We go through 13 compounds from ChEMBL document CHEMBL4382211, “Design, synthesis, and X-ray studies of potent HIV-1 protease inhibitors incorporating aminothiochromane and aminotetrahydronaphthalene carboxamide derivatives as the P2 ligands” (Eur J Med Chem, 2018).

Data set [1] has as its system Human immunodeficiency virus 1. The data set can be described thus: Antiviral activity against HIV1 NL4-3 infected in human MT4 cells after 7 days by MTT assay. It is filed as functional, organism-based. As to conditions: Human immunodeficiency virus 1, NL4-3, MT4, 168 h. The method, boiled down: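 MT-4 human T-lymphoid cells were exposed to HIV-1 NL4-3 (subtype B). IC50 values are the mean of at least two experiments.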
A general note: Tetrazolium assays rely on reduction of a dye to a coloured formazan, in cell work by metabolically active cells.

For a further data set, the target named is Protease (Human immunodeficiency virus 1, UniProt Q9YQ12). The data set can be described thus: Inhibition of HIV1 protease using fluorogenic substrate by continuous fluorometric assay.
The nature of data set [2]: (§1) Cytotoxicity against human MT4 cells after 7 days by MTT assay. In kind it is cell-based. The settings on record: MT4 cells.
A short description of data set [3]: Selectivity index, ratio of CC50 for human MT4 cells to IC50 for HIV1 NL4-3. It is filed as toxicity. As to conditions: read-out: Ratio CC50/IC50. The method, boiled down:
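Antiviral IC50 measured in MT-4 human T-lymphoid cells exposed to HIV-1 NL4-3 (subtype B), with values the mean of at least two experiments. CC50 (cytotoxicity) determined in MT-4 cells, given in μM. Index calculated as CC50 divided by IC50.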

A further data set relates to MT4. Described as §1. The settings on record: mt4, 168 h. In kind it is cell-based.

A value given as a limit tells only on which side of the number the result lay.

Protease, sequence (Q9YQ12 whole entry): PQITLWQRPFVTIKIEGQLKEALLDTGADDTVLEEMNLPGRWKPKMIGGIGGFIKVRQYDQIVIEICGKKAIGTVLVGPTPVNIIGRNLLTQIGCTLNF

For orientation: IC50 means the concentration needed to halve the response being measured. Take `CC(C)(C)NC(=O)[C@@H]1C[C@@H]2CCCC[C@@H]2CN1C[C@@H](O)[C@H](Cc1ccccc1)NC(=O)[C@H](CC(N)=O)NC(=O)c1ccc2ccccc2n1`: the midpoint of inhibition in data set [1], the IC50, lay at 15 nM.
Broadly, the Ki is a measure of affinity in units of concentration, obtained from inhibition or displacement. A low value points to a stronger hold on the target. On to `COc1ccc(S(=O)(=O)N(CC(C)C)C[C@@H](O)[C@H](Cc2ccccc2)NC(=O)c2ccc3c(c2)[C@@H](NC(=O)OC(C)(C)C)CC[C@H]3O)cc1`, for which the inhibitory constant (Ki) at Protease was determined as 0.3 nM. Moreover, the IC50 in data set [1] was > 1000 nM.
The corresponding values for `COc1ccc(S(=O)(=O)N(CC(C)C)C[C@@H](O)[C@H](Cc2ccccc2)NC(=O)c2ccc3c(c2)[C@H](NC(=O)OC(C)(C)C)CC[C@@H]3O)cc1` are 1.63 nM and > 1000 nM.
For `COc1ccc(S(=O)(=O)N(CC(C)C)C[C@@H](O)[C@H](Cc2ccccc2)NC(=O)c2ccc3c(c2)[C@@H](N)CC[C@H]3O)cc1` the same measures were 17 nM and > 1000 nM.
The corresponding values for `COc1ccc(S(=O)(=O)N(CC(C)C)C[C@@H](O)[C@H](Cc2ccccc2)NC(=O)c2ccc3c(c2)[C@H](N)CC[C@@H]3O)cc1` are 1.1 nM and > 1000 nM.
The CC50 is the concentration that lowers cell viability or growth by half. A high value points to better tolerance by the cells. Compound `COc1ccc(S(=O)(=O)N(CC(C)C)C[C@@H](O)[C@H](Cc2ccccc2)NC(=O)c2ccc3c(c2)[C@H](NC(=O)OC(C)(C)C)CCS3(=O)=O)cc1` yielded a Ki at Protease of 0.1 nM. Also, in data set [1], the IC50 is 476 nM. The CC50 at 168 h in data set [2] was > 100000 nM. Also, in data set [3], the selectivity ratio is > 210.
`COc1ccc(S(=O)(=O)N(CC(C)C)C[C@@H](O)[C@H](Cc2ccccc2)NC(=O)c2ccc3c(c2)[C@@H](N)CC[C@@H]3O)cc1` displayed an inhibition constant (Ki) at Protease of 0.06 nM. In data set [1], it took 232 nM to reach half-maximal inhibition (IC50). This compound also showed a CC50 in the data set with MT4 of 35100 nM. The selectivity ratio in data set [3] was 151.
As for `COc1ccc(S(=O)(=O)N(CC(C)C)C[C@@H](O)[C@H](Cc2ccccc2)NC(=O)c2ccc3c(c2)[C@@H](NC(=O)OC(C)(C)C)CCS3(=O)=O)cc1`, the affinity at Protease, expressed as Ki, was 0.008 nM. The midpoint of inhibition in data set [1], the IC50, lay at 47 nM. The half-maximal cytotoxic concentration (CC50) at 168 h in data set [2] was > 100000 nM. Also, the selectivity ratio in data set [3] is > 2130.
Consider `COc1ccc(S(=O)(=O)N(CC(C)C)C[C@@H](O)[C@H](Cc2ccccc2)NC(=O)c2ccc3c(c2)[C@@H](NC(=O)OC(C)(C)C)CC[C@@H]3O)cc1`, for which, at Protease, the affinity, expressed as Ki, was 0.14 nM. In data set [1], inhibition was half-maximal at 254 nM (IC50). In the data set on MT4, this compound came in with a CC50 of 33300 nM. For the same compound, the selectivity ratio in data set [3] came to 131.
Compound `COc1ccc(S(=O)(=O)N(CC(C)C)C[C@@H](O)[C@H](Cc2ccccc2)NC(=O)c2ccc3c(c2)[C@@H](NC(=O)OC(C)(C)C)CCS3)cc1` yielded an inhibition constant Ki on Protease of 0.38 nM. Besides, the IC50 in data set [1] was > 1000 nM.
The corresponding values for `COc1ccc(S(=O)(=O)N(CC(C)C)C[C@@H](O)[C@H](Cc2ccccc2)NC(=O)c2ccc3c(c2)[C@H](NC(=O)OC(C)(C)C)CCS3)cc1` are 26.7 nM and > 1000 nM.
The corresponding values for `COc1ccc(S(=O)(=O)N(CC(C)C)C[C@@H](O)[C@H](Cc2ccccc2)NC(=O)c2ccc3c(c2)[C@@H](N)CCS3(=O)=O)cc1` are 15.8 nM and > 1000 nM.
The corresponding values for `COc1ccc(S(=O)(=O)N(CC(C)C)C[C@@H](O)[C@H](Cc2ccccc2)NC(=O)c2ccc3c(c2)[C@H](N)CCS3(=O)=O)cc1` are 18 nM and > 1000 nM.
